Screening data: PubChem BioAssay, Broad Institute
In the library only some 0.16% were active in any assay of this set; here they are far more common.
CDK5 p35 inh – inhibitors of human CDK5/p35 kinase, primary screen, biochemical, single concentration; Cyclin-dependent kinase 5 (Homo sapiens) + Cyclin-dependent kinase 5 activator 1 (Homo …; Recombinant CDK5/p35, ADP-Glo luminescence, 60 min; inhibition, % at 10 µM; 0.01% of 330,000 active;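 active = highest replicate inhibition of at least 50% and at least 75% of replicates reaching 50%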;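 note: plate controls were DMSO neutral control for no effect and GW8510 at 10 µM for full effect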
GSK3beta inhib – human GSK3beta kinase inhibitors, primary screen, biochemical, cell-free homogeneous, HTS; Glycogen synthase kinase-3 beta (Homo sapiens), P49841; GST-GSK3beta kinase, ADP-Glo luminescence, 60 min; hits give low values; activity score (negative = inhibition), % at 10 µM; 0.038% of 300,000 active;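 active = more than half of replicate wells score below -50%, meaning over 50% inhibition versus plate controls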;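 note: 0% = median DMSO wells and -100% = median GW8510 positive control wells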
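Assay system: GST-fused GSK3beta enzyme, cell-free / Medium: Tris pH 7.5 buffer with MgCl2, DTT, BSA, heparin / Also added: peptide substrate plus 25 µM ATP (final) / Compound: 10 µM single point / Timing: kinase reaction with compound 60 min at room temperature / Detection: ADP-Glo luminescence / Benchmarks: DMSO neutral wells and GW8510 at 20 µM as positive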
STK33 kinase inh – inhibitors of purified STK33 kinase, primary screen, biochemical, ADP-Glo luminescence, homogeneous, cell-free. Serine/threonine-protein kinase 33 (Homo sapiens), Q9BYT3. MBP phosphorylation. inhibition, % at 10 µM. 0.073% of 320,000 active;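 active = inhibition at or above 25%, using the most active replicate where run in duplicate; inactive = inhibition below 25%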
Target sequence (Q9BYT3 whole entry, looked up): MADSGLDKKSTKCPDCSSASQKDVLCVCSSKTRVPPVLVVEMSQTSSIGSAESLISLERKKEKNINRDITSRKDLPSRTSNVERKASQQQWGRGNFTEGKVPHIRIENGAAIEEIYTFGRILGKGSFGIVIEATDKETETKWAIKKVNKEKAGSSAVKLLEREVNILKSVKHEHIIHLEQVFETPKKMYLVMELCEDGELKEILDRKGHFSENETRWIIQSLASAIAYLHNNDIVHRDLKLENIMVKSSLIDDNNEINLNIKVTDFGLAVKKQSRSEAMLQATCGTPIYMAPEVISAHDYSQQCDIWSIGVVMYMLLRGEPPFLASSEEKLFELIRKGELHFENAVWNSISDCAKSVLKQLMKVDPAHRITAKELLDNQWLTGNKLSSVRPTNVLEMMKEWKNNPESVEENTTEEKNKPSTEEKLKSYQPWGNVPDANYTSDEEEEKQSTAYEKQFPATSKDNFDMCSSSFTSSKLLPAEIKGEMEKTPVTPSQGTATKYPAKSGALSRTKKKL
GSK3 alpha inh – blockers of GSK3A enzyme activity – biochemical, luminescence, cell-free homogeneous, HTS, primary screen; AID 2650, 2010; GSK-3 alpha kinase, ADP-Glo luminescence, 60 min; inhibition, % at 10 µM; 0.1% of 320,000 active;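 active = more than half of replicates show inhibition above 20%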;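 note: GST-tagged GSK-3 alpha with peptide substrate and 25 µM ATP; 0% = DMSO neutral wells and 100% = GW8510 positive control wells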
Numbers without * were called inactive; . = not tested or not shown.

SMILES	CDK5 p35 inh	GSK3beta inhib	STK33 kinase inh	GSK3 alpha inh
Cc1[nH]nc2c1C(c1ccc(F)cc1)C1=C(CC(C)(C)CC1=O)N2 (configuration not stated)	1	-56*	.	21
O=C1NC(Cc2ccccc2)c2nc3ccc(F)cc3c(=O)n2-c2cc(Cl)ccc21 (configuration not stated)	.	.	0	1
COc1ccc(Nc2nc(N)c([N+](=O)[O-])c(NCCO)n2)cc1	.	-53*	21	75*
O=C(/C=C/c1ccccc1)Nc1cccc(C(=O)NCCCCc2ccccc2)c1	0	.	.	.
Cc1[nH]nc2c1C(c1cccc(O)c1)C1=C(CC(C)(C)CC1=O)N2 (configuration not stated)	9	-92*	0	97*
CCCN(CCC)Cc1c(C(=O)N/N=C/C(C)=C\c2ccco2)nnn1-c1nonc1N	1	1	0	-3
COC(=O)c1cccc2c1-c1ccccc1/C2=N/O	2	-4	30*	17
COc1cc(OC)cc(C(=O)O/N=C(\N)c2ccccn2)c1	.	-2	0	-4
COc1cccc(C2c3cc4c(cc3OC(C)(N3CCCC3)C2C)OCO4)c1O (configuration not stated)	0	.	.	.
N#CC1=C2SCN(c3ccccc3)CN2C(=O)CC1c1ccccc1Cl (configuration not stated)	0	0	0	0
C#CCOCCOCCOCCNc1nc(N2CCN(C(=O)CCCCCCCCCCNC(=O)[C@H](CCCCN)n3cc(C)nn3)CC2)nc(N2CCN(C(=O)CCCCCCCCCCNC(=O)[C@H](CCCN=C(N)N)n3cc(C[C@@H](C)CC)nn3)CC2)n1	.	.	20	25
O=C1Cc2c([nH]c3ccc([N+](=O)[O-])cc23)-c2ccccc2N1	2	.	.	.
CC1(C)Cc2nc3sc4c(SCC(=O)O)ncnc4c3cc2CO1	-1	-23	1	76*
O=C(Nc1ccsc1C(=O)NC1CC1)c1ccccc1	0	-34	8	64*
S=C(Nc1ccc(Cl)cc1)Nc1cccc2cnccc12	4	-2	6	5
Cc1cc2nc(-c3ccc[nH]c3=O)[nH]c2cc1C	20	-33	23	61*
Cc1nn(C)cc1/C=C/C(=O)c1ccccc1	-1	-1	5	0
Oc1ccccc1-c1nc(NCCN2CCOCC2)c2ccccc2n1	.	-2	60*	1
CC(C)CCNc1nc(N)c([N+](=O)[O-])c(NCC2CCCO2)n1 (configuration not stated)	0	-42	4	73*
CCC(C)Nc1nc(N)c([N+](=O)[O-])c(Nc2ccccc2OC)n1 (configuration not stated)	1	-55*	1	66*
O=C(Nc1cc(Cl)cc2c1-c1ccc(Cl)cc1C2O)C(Cl)Cl (configuration not stated)	2	.	.	.
N#Cc1c(Cl)nc(-c2ccncc2)nc1-c1ccccc1	1	-62*	10	75*
c1ccc(CN2CCC3CC2c2cc(N4CCOCC4)ccc23)cc1 (configuration not stated)	0	.	.	.
CC(=O)N1CCc2c(sc(NC(=O)CN3C(=O)c4ccccc4C3=O)c2C(N)=O)C1	12	-52*	1	39
O=C1NC(=O)/C(=C/c2ccc(O)cc2)S1	-3	-11	33*	28
SMILES	CDK5 p35 inh	GSK3beta inhib	STK33 kinase inh	GSK3 alpha inh
CN(Cc1c(C(=O)N/N=C/c2ccccc2)nnn1-c1nonc1N)C1CCCCC1	2	1	0	4
Nc1nc(NCc2ccccc2)nc(NCCO)c1[N+](=O)[O-]	2	-16	1	41
O=C(O)c1ccc([N+](=O)[O-])c2c1C(=O)c1ccccc1C2=O	-1	4	-1	6
COCCCNc1nc(N)c([N+](=O)[O-])c(NC2CCCCC2)n1	2	-22	2	60*
COC(=O)CSc1ncnc2c1sc1nc3c(cc12)COC(C)(C)C3	-3	-1	-1	45
O=S(c1ccccc1O)S(=O)c1ccccc1O (configuration not stated)	-1	.	.	.
Oc1ccccc1N=Cc1c(O)ccc2oc3c(c12)CCCC3	0	1	5	1
CCC(=O)Nc1sc2c(c1C(N)=O)CCN(C(C)=O)C2	3	0	0	40
Cc1c(/C=C/C(=O)c2ccc(O)cc2)cnn1C	-2	0	29*	3
COc1cc(/C=N/N=C2/C(=O)Nc3ccccc32)ccc1O	8	1	38*	6
Cc1cccc(Nc2nc(N)c([N+](=O)[O-])c(NCCO)n2)c1	18	-45	16	64*
CN1CCCC1CCNc1ccc2sc3ccccc3c(=O)c2c1 (configuration not stated)	1	-5	44*	15
NCc1cccc(CNc2ccc([N+](=O)[O-])cc2C(N)=O)c1	20	.	1	84*
CNC(=S)Nc1cccc(-c2cnc3ccccc3n2)c1	1	-1	26*	18
N#C/C(=C\C=C\c1ccccc1)C(=O)Nc1ccccc1	2	3	-1	-1
O=C(Nc1ccccc1-c1ccccc1)c1ccc(Br)o1	-2	1	36*	1
CCN(CC)S(=O)(=O)c1ccc(N2CCN(C)CC2)c(NC(=O)CN2C(=O)NC3(CCCCC3)C2=O)c1	-1	.	.	.
CC(/C=N/NC(=O)c1nnn(-c2nonc2N)c1CN(C)C)=C\c1ccco1	1	-5	0	50*
Cc1ccc(-n2nnnc2CSc2nnc(-c3ccc(O)cc3)o2)cc1	2	0	11	67*
C[C@H](NC(=O)c1nc[nH]c1C(=O)NC1CCNCC1)C(=O)OCc1ccccc1	.	.	0	28
CN1CCN(c2ccc(NC(=O)c3ccc(-c4cccc([N+](=O)[O-])c4)o3)cc2)CC1	0	1	36*	4
O=C(COc1cccc2cccnc12)N/N=C/c1ccc(O)cc1	0	-40	5	56*
CCCCCCCCCCCC1N=C(N)NC(CCCO)=C1C(=O)OC (configuration not stated)	4	.	.	.
Cc1ccc2c(=O)n3c(nc2c1)C(Cc1ccc(O)cc1)NC(=O)c1ccc(Cl)cc1-3 (configuration not stated)	.	.	-1	0
Cc1ccc(S(=O)(=O)CCSc2n[nH]c(=O)n2-c2ccc3c(c2)OCCO3)cc1	1	-29	1	77*
COc1ccc([C@@]23Oc4cc(OC)cc(OC)c4[C@]2(O)[C@H](O)[C@H](C(=O)N(C)C)[C@H]3c2ccccc2)cc1	2	.	.	.
Nc1c(C(=O)O)ccc2c1C(=O)c1ccccc1C2=O	4	-21	52*	58*
Nc1nc(NCCc2ccccc2)nc(NCCO)c1[N+](=O)[O-]	11	-1	5	93*
